According to ChEMBL document CHEMBL3804761, “Synthesis of a stable and orally bioavailable englerin analogue” (Bioorg Med Chem Lett, 2016):

What was measured:
Type in all cases: functional
MDA-MB-435 = experiment: Growth inhibition of human MDA-MB-435 cells incubated for 48 hrs by sulforhodamine B assay; conditions: MDA-MB-435, 48 h; for TGI: read-out: pTGI (converted)
Outline: (§1)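 NCI 60-cell-line panel, standard protocol. Cells exposed to compound for two days, growth read by sulforhodamine B staining. Tested at five 10-fold dilutions, top concentration 100 µM, to give dose-response curves.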

[1] = Growth inhibition of human LOXIMVI cells incubated for 48 hrs by sulforhodamine B assay; conditions: LOX IMVI; for TGI: read-out: pTGI (converted); outline: as §1
MCF7 [2] = experiment: Growth inhibition of human MCF7 cells incubated for 48 hrs by sulforhodamine B assay; conditions: MCF7, 48 h; for CC50: read-out: pLC50 (the source's name) (converted); for TGI: read-out: pTGI (converted); outline: as §1
SK-MEL-5 = experiment: Growth inhibition of human SK-MEL-5 cells assessed as cell growth at 10 uM incubated for 48 hrs by sulforhodamine B assay relative to control; conditions: SK-MEL-5, 48 h, read-out: Activity
Outline: (§2)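 Run in the standard NCI 60-cell-line screen. Cells were exposed to drug for two days, and the read-out was sulforhodamine B staining. Compound was tested at a single final concentration of 10 µM in every line, and results are reported as growth percent.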

NCI-H522 = experiment: Growth inhibition of human NCI-H522 cells assessed as cell growth at 10 uM incubated for 48 hrs by sulforhodamine B assay relative to control; conditions: NCI-H522, 48 h, read-out: Activity; outline: as §2
MDA-MB-468 = experiment: Growth inhibition of human MDA-MB-468 cells assessed as cell growth at 10 uM incubated for 48 hrs by sulforhodamine B assay relative to control; conditions: MDA-MB-468, 48 h, read-out: Activity; outline: as §2
MCF7 [3] = experiment: Growth inhibition of human MCF7 cells assessed as cell growth at 10 uM incubated for 48 hrs by sulforhodamine B assay relative to control; conditions: MCF7, 48 h, read-out: Activity; outline: as §2
NCI/ADR-RES = experiment: Growth inhibition of human NCI/ADR-RES cells assessed as cell growth at 10 uM incubated for 48 hrs by sulforhodamine B assay relative to control; conditions: read-out: Activity; outline: as §2
A549 = experiment: Growth inhibition of human A549/ATCC cells assessed as cell growth at 10 uM incubated for 48 hrs by sulforhodamine B assay relative to control; conditions: A549, 48 h, read-out: Activity; outline: as §2
[4] = Growth inhibition of human OVCAR4 cells incubated for 48 hrs by sulforhodamine B assay; conditions: OVCAR-4, 48 h; for TGI: read-out: pTGI (converted); outline: as §1
[5] = Growth inhibition of human PC3 cells assessed as cell growth at 10 uM incubated for 48 hrs by sulforhodamine B assay relative to control; conditions: PC-3, 48 h, read-out: Activity; outline: as §2
MDA-MB-231 = experiment: Growth inhibition of human MDA-MB-231 cells incubated for 48 hrs by sulforhodamine B assay; conditions: MDA-MB-231, 48 h; for CC50: read-out: pLC50 (the source's name) (converted); for TGI: read-out: pTGI (converted); outline: as §1
K562 = experiment: Growth inhibition of human K562 cells assessed as cell growth at 10 uM incubated for 48 hrs by sulforhodamine B assay relative to control; conditions: K562, 48 h, read-out: Activity; outline: as §2
[6] = Growth inhibition of human OVCAR5 cells incubated for 48 hrs by sulforhodamine B assay; conditions: OVCAR-5, 48 h; for TGI: read-out: pTGI (converted); outline: as §1
ACHN [7] = experiment: Growth inhibition of human ACHN cells assessed as cell growth at 10 uM incubated for 48 hrs by sulforhodamine B assay relative to control; conditions: read-out: Activity; outline: as §2
[8] = Growth inhibition of human HCT15 cells assessed as cell growth at 10 uM incubated for 48 hrs by sulforhodamine B assay relative to control; conditions: HCT-15, 48 h, read-out: Activity; outline: as §2
[9] = Growth inhibition of human Caki1 cells assessed as cell growth at 10 uM incubated for 48 hrs by sulforhodamine B assay relative to control; conditions: CAKI-1, 48 h, read-out: Activity; outline: as §2
786-0 = experiment: Growth inhibition of human 786-0 cells assessed as cell growth at 10 uM incubated for 48 hrs by sulforhodamine B assay relative to control; conditions: 786-0, 48 h, read-out: Activity; outline: as §2
U-251 = experiment: Growth inhibition of human U251 cells incubated for 48 hrs by sulforhodamine B assay; conditions: U-251, 48 h; for TGI: read-out: pTGI (converted)
Outline: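 Tested in the standard NCI 60-cell-line protocol with two-day drug exposure and a sulforhodamine B endpoint. Compounds were first screened at a single final concentration of 10 µM, reported as growth percent. They were then run as five 10-fold dilutions starting from a high concentration of 100 µM to give dose-response curves.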

[10] = Growth inhibition of human SNB75 cells assessed as cell growth at 10 uM incubated for 48 hrs by sulforhodamine B assay relative to control; conditions: SNB-75, 48 h, read-out: Activity; outline: as §2
[11] = Growth inhibition of human HOP62 cells incubated for 48 hrs by sulforhodamine B assay; conditions: HOP-62, 48 h; for TGI: read-out: pTGI (converted); outline: as §1
ACHN [12] = experiment: Growth inhibition of human ACHN cells incubated for 48 hrs by sulforhodamine B assay; conditions: for TGI: read-out: pTGI (converted); outline: as §1
SK-MEL-2 = experiment: Growth inhibition of human SK-MEL-2 cells incubated for 48 hrs by sulforhodamine B assay; conditions: SK-MEL-2, 48 h; for TGI: read-out: pTGI (converted); outline: as §1
[13] = Growth inhibition of human RXF393 cells incubated for 48 hrs by sulforhodamine B assay; conditions: RXF 393, 48 h
Outline: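 Run in the NCI 60-cell-line protocol, with 2-day drug exposure and sulforhodamine B read-out. Dose-response testing used five 10-fold dilutions starting from a high concentration of 100 µM.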

M14 = experiment: Growth inhibition of human M14 cells incubated for 48 hrs by sulforhodamine B assay; conditions: M14, 48 h; for TGI: read-out: pTGI (converted); outline: as §1
[14] = Growth inhibition of human COLO205 cells assessed as cell growth at 10 uM incubated for 48 hrs by sulforhodamine B assay relative to control; conditions: COLO 205, 48 h, read-out: Activity; outline: as §2
[15] = Growth inhibition of human BT549 cells assessed as cell growth at 10 uM incubated for 48 hrs by sulforhodamine B assay relative to control; conditions: BT-549, 48 h, read-out: Activity; outline: as §2
[16] = Growth inhibition of human IGROV1 cells assessed as cell growth at 10 uM incubated for 48 hrs by sulforhodamine B assay relative to control; conditions: IGROV-1, 48 h, read-out: Activity; outline: as §2
KM12 = experiment: Growth inhibition of human KM12 cells assessed as cell growth at 10 uM incubated for 48 hrs by sulforhodamine B assay relative to control; conditions: KM12, 48 h, read-out: Activity; outline: as §2

CC(C)[C@@]12C[C@@H](NC(=O)CO)[C@@](C)(O1)[C@@H]1CC[C@@H](C)[C@H]1[C@@H]2OC(=O)c1ccc2ccccc2c1
GI50 (MDA-MB-435): 17 µM
LC50 (MDA-MB-435): 63.1 µM
TGI (MDA-MB-435): 32.4 µM
GI50 [1]: 16.2 µM
LC50 [1]: 57.5 µM
TGI [1]: 30.2 µM
GI50 (MCF7 [2]): 15.8 µM
CC50 (MCF7 [2]): 72.4 µM
TGI (MCF7 [2]): 33.9 µM
growth at 10 µM (SK-MEL-5): 93.5%
growth at 10 µM (NCI-H522): 77.7%
growth at 10 µM (MDA-MB-468): 81.5%
growth at 10 µM (MCF7 [3]): 75.4%
growth at 10 µM (NCI/ADR-RES): 46.8%
growth at 10 µM (A549): 81%
GI50 [4]: 16.2 µM
LC50 (concentration killing 50% of cells) [4]: 61.7 µM
TGI [4]: 31.6 µM
growth at 10 µM [5]: 66.9%
GI50 (MDA-MB-231): 15.1 µM
CC50 (MDA-MB-231): 67.6 µM
TGI (MDA-MB-231): 32.4 µM
growth at 10 µM (K562): 91.2%
GI50 [6]: 15.5 µM
LC50 [6]: 55 µM
TGI [6]: 28.8 µM
growth at 10 µM (ACHN [7]): 8.4%
growth at 10 µM [8]: 90.8%
growth at 10 µM [9]: 52.6%
growth at 10 µM (786-0): 85%
GI50 (U-251): 16.2 µM
LC50 (concentration giving 50% net cell kill) (U-251): 56.2 µM
TGI (U-251): 30.2 µM
growth at 10 µM [10]: 72.7%
GI50 [11]: 15.1 µM
LC50 [11]: 55 µM
TGI [11]: 28.8 µM
GI50 (ACHN [12]): 5.37 µM
LC50 (concentration killing 50% of cells) (ACHN [12]): 42.7 µM
TGI (ACHN [12]): 17 µM
GI50 (SK-MEL-2): 17 µM
LC50 (SK-MEL-2): 60.3 µM
TGI (SK-MEL-2): 31.6 µM
GI50 [13]: 6.17 µM
CC50 ([13]; read-out: pLC50 (the source's name) (converted)): 49 µM
TGI ([13]; read-out: pTGI (converted)): 20.4 µM
GI50 (M14): 16.6 µM
LC50 (M14): 58.9 µM
TGI (M14): 31.6 µM
growth at 10 µM [14]: 110%
growth at 10 µM [15]: 70.2%
growth at 10 µM [16]: 94.3%
growth at 10 µM (KM12): 94.5%

C/C(=C\C(=O)O[C@H]1[C@@H]2[C@H](C)CC[C@H]2[C@]2(C)O[C@@]1(C(C)C)C[C@H]2NC(=O)CO)c1ccccc1
GI50 (MDA-MB-435): 33.9 µM
LC50 (MDA-MB-435): > 100 µM
TGI (MDA-MB-435): > 100 µM
GI50 [1]: 27.5 µM
LC50 [1]: > 100 µM
TGI [1]: > 100 µM
GI50 (MCF7 [2]): 27.5 µM
CC50 (MCF7 [2]): > 100 µM
TGI (MCF7 [2]): > 100 µM
growth at 10 µM (SK-MEL-5): 101%
growth at 10 µM (NCI-H522): 92.5%
growth at 10 µM (MDA-MB-468): 101%
growth at 10 µM (MCF7 [3]): 89.7%
growth at 10 µM (NCI/ADR-RES): 72.2%
growth at 10 µM (A549): 84.1%
GI50 [4]: 35.5 µM
LC50 (concentration killing 50% of cells) [4]: > 100 µM
TGI [4]: > 100 µM
growth at 10 µM [5]: 83.1%
GI50 (MDA-MB-231): 38 µM
CC50 (MDA-MB-231): > 100 µM
TGI (MDA-MB-231): > 100 µM
growth at 10 µM (K562): 92.3%
GI50 [6]: 70.8 µM
LC50 [6]: > 100 µM
TGI [6]: > 100 µM
growth at 10 µM (ACHN [7]): 27.9%
growth at 10 µM [8]: 100%
growth at 10 µM [9]: 99%
growth at 10 µM (786-0): 93.5%
GI50 (U-251): 43.7 µM
LC50 (concentration giving 50% net cell kill) (U-251): > 100 µM
TGI (U-251): > 100 µM
growth at 10 µM [10]: 102%
GI50 [11]: 43.7 µM
LC50 [11]: > 100 µM
TGI [11]: > 100 µM
GI50 (ACHN [12]): 3.31 µM
LC50 (concentration killing 50% of cells) (ACHN [12]): > 100 µM
TGI (ACHN [12]): 16.2 µM
GI50 (SK-MEL-2): 31.6 µM
LC50 (SK-MEL-2): > 100 µM
TGI (SK-MEL-2): > 100 µM
GI50 (M14): 44.7 µM
LC50 (M14): > 100 µM
TGI (M14): > 100 µM
growth at 10 µM [14]: 107%
growth at 10 µM [15]: 117%
growth at 10 µM [16]: 104%
growth at 10 µM (KM12): 112%
